The source of these data is publication PMC3910017 (CPT: Pharmacometrics & Systems Pharmacology, 2014).

For data set [1] the following is noted: cited from earlier work.
Data set [2] concerns LDL-C. As to conditions: cited from earlier work.
The test system of data set [3] is HDL-C. As to conditions: similar exposure-response analysis; cited from earlier work.
The conditions of data set [4]: ref J.G. Suico et al., unpublished data, cited from earlier work.
The nature of data set [5]: Healthy subject studies of evacetrapib. Format: in vivo, human. Particulars: 30-mg single dose, healthy subjects; data not shown.
For data set [6], the system named is LDL-C. Kind of data set: LDL-C percent change from baseline, exposure-response. The format is in vivo, human. A digest of the protocol: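 Arms were placebo or 30, 100 or 500 mg daily monotherapy, or 100 mg with simvastatin 40 mg, atorvastatin 20 mg or rosuvastatin 10 mg, for 12 weeks. LDL-C was measured by standard enzymatic assay at weeks 2, 4, 8 and 12. Percent change from baseline was modelled with placebo, statin and test-compound Emax terms on post hoc AUC, an interaction term, and time constant K. Covariates included baseline ApoA1.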

The conditions of data set [7]: cited from earlier work. This is another data set of the same source.
Data set [8] is classed as in vivo, human.
The test system of data set [9] is HDL-C. Particulars: dyslipidemic patients, alone or with statins; cited from earlier work.
Data set [10] deals with HDL-C. Briefly: HDL-C percent change from baseline, exposure-response. The format is in vivo, human. As to conditions: for HDL-C increase as percent of the maximal effect: from EAUC50 and estimated AUC. A digest of the protocol: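 Dyslipidemic patients took placebo or 30, 100 or 500 mg daily for 12 weeks, or 100 mg plus simvastatin 40 mg, atorvastatin 20 mg or rosuvastatin 10 mg. HDL-C was measured by enzymatic assay at weeks 2, 4, 8 and 12. Percent change from baseline was fitted with placebo and statin terms plus a sigmoid Emax on each patient's post hoc steady-state AUC (EAUC50, Hill coefficient), with rate constant K.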

Data set [11] has as its system LDL-C. Particulars: dyslipidemic patients, alone or with statins; cited from earlier work.
The nature of the next data set: Protein binding. As to conditions: separate studies. The format is in vitro ADME.
The next data set is described as follows: Metabolism. Particulars: separate studies.
The conditions of data set [12]: patients in the ILLUMINATE study; cited from earlier work.
Where [13] appears, read: phase III formulation of anacetrapib.
Where [14] appears, read: week 16–18, 4–6 weeks after last dose, monotherapy groups.

Several values for one entry are separate records, joined by “and”; a condition that tells them apart may be missing. Equal values may be shown once. Read-outs that look alike come from different tables or passages of the source.

On to `COc1cc(F)c(C(C)C)cc1-c1ccc(C(F)(F)F)cc1CN1C(=O)O[C@H](c2cc(C(F)(F)F)cc(C(F)(F)F)c2)[C@@H]1C` [anacetrapib], for which, in data set [1], the “Increase of exposure with dose” value is reported as “Less than dose-proportional”. In [1] (setting [13]), the “AUC with high-fat meal vs fasted state” value is 7.5 fold and the “AUC with low-fat meal vs fasted state” value was 2.2 fold. Besides, the “LDL-C reduction in combination with atorvastatin, kind of interaction” value in the data set with LDL-C [2] is “pharmacologically independent”. Moreover, the “Theoretical maximal LDL-C reduction” value with LDL-C [2] (similar LDL-C model) was 80%. Moreover, the “Maximal effect on HDL-C” value with HDL-C [3] is given as 176%.

For `Cc1cc(C)c2c(c1)[C@@H](N(Cc1cc(C(F)(F)F)cc(C(F)(F)F)c1)c1nnn(C)n1)CCCN2C[C@H]1CC[C@H](C(=O)O)CC1` [evacetrapib], the Half-life in data set [4] (healthy subject studies) is around 40 h. In addition, the “Increase of exposure with dose” value in [4] (healthy subjects, 10–600 mg dose range) is “less than dose-proportional”; in data set [8] (30–500 mg, dyslipidemic patients), “less than dose-proportional”. Moreover, the “AUC0–∞ increased after a high-fat meal relative to low-fat meal” value in data set [5] is listed as 41%. Besides, the “AUC0–∞ reduced in the fasted state relative to low-fat meal” value in data set [5] was 38%. In addition, in the data set with LDL-C [6] (coadministered with atorvastatin, simvastatin or rosuvastatin), the “LDL-C response of evacetrapib and the statins, kind of interaction” value was “pharmacologically independent”. For the same molecule, in the data set with LDL-C [6] (final LDL-C model), the “AUC that produced half of maximum effect (EAUC50), LDL-C, population estimate (%SEE, 95% CI)” value was 4,230 (3.23%, 2,450 to 7,010) h·ng/ml. Moreover, the “Theoretical maximal mean LDL-C decrease (reduction) relative to baseline” value with LDL-C [6] (final LDL-C model, printed as a reduction) is listed as 44.1%. In the data set on LDL-C [6] (setting [14]), the “LDL-C at follow-up visit after discontinuation” value is listed as “returned to levels similar to those of the placebo group”. The Safety and tolerability result in data set [7] (administered alone or in combination with statins) is “safe and well tolerated”. For the same molecule, the “Changes in mineralocorticoid levels or increases in systolic or diastolic blood pressure” value in data set [7] (dyslipidemic patients) is “did not cause any significant changes”. In addition, the “Model-predicted population CL/F lower at CGCL 50 ml/minute than at 100 ml/minute” value in [8] (CGCL 50 vs 100 ml/minute) is reported as 10%. The “Effect of dose on CL/F (covariate coefficient)” value in [8] (CL/F = 15.3 * (1+0.00105 * DOSE) * (1+0.00198 * (CGCL − 91.28)), DOSE in mg) is 0.00105 (21.6%, 0.000726–0.00144). For the same molecule, the “CL/F, estimated population value” was 13.1 L/h in data set [8] (dose 30 mg), 17.0 L/h in data set [8] (dose 100 mg) and 25.4 L/h in data set [8] (dose 500 mg). For the same molecule, the “Oral clearance (CL/F), population estimate (%SEE, 95% CI)” value in data set [8] (final population PK model) is 15.3 (4.57%, 14.3–16.5) l/hour. Besides, in data set [8] (final population PK model), the “Peripheral volume of distribution (V3/F), population estimate (%SEE, 95% CI)” value is on record as 827 (18%, 600.7–1,071) l. Besides, the “Rate of absorption (Ka)” value in data set [8] (final population PK model, value fixed, not estimated) is 0.3 hour^-1 and 0.3 (fixed) hour^-1. Also, the Vd/F in data set [8] (human, plasma, oral) was found to be 228 L. For the same molecule, the “Observed HDL-C increase” value in the data set with HDL-C [9] was “up to 129%”. For the same molecule, the “HDL-C increase as percent of the maximal effect” value with HDL-C [10] (30 mg dose) is on record as ~ 30 % of the maximal effect; in the data set with HDL-C [10] (100 mg dose) it was ~50 % of the maximal effect; with HDL-C [10] (500 mg dose) it was ~80 % of the maximal effect. Also, the “Time course constant (K) of HDL-C response, population estimate (%SEE, 95% CI)” value in the data set with HDL-C [10] (final HDL-C model) was 0.00684 (7.43%, 0.00604–0.00791) hour^−1. Further, in the data set on HDL-C [10] (final HDL-C model, at median baseline HDL 52.2 mg/dl), the “AUC that produced half of maximum effect (EAUC50), HDL-C, population estimate (%SEE, 95% CI)” value is recorded as 5,380 (1.54%, 3,930–7,270) h·ng/ml. For the same molecule, the “Maximum effect (Emax) on HDL-C, population estimate (%SEE, 95% CI)” value with HDL-C [10] (theoretical maximum at steady state, final HDL-C model) is recorded as 177 (6.55%, 153–207) % change from baseline. Besides, the “HDL-C at follow-up visit after discontinuation” value in the data set on HDL-C [10] (setting [14]) is on record as “returned to levels similar to those of the placebo group”. In the data set on LDL-C [11], the “Observed LDL-C decrease” value is given as “up to 36%”. This molecule came in with a Protein bound in “Protein binding” above 99%. Moreover, the Metabolism entry in the data set “Metabolism” is “metabolized primarily by oxidative pathways”.

As for `CCOC(=O)N1c2ccc(C(F)(F)F)cc2[C@@H](N(Cc2cc(C(F)(F)F)cc(C(F)(F)F)c2)C(=O)OC)C[C@H]1CC` [torcetrapib], in data set [12], the Adverse cardiovascular events result is listed as “increased adverse cardiovascular events”.
